Assay outcomes: PubChem BioAssay, Johns Hopkins Ion Channel Center
hERG protect = hERG (human) protection from proarrhythmic block. Q12809. CHO-hERG, FluxOR thallium flux, dofetilide IC70 present. activation (rescue from dofetilide block), less the hit threshold, % at 10 µM. hit rate 0.51% among 310,000. AID 1511;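 active = activation above the mean of controls blocked by dofetilide plus 5 SD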;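 also: thallium influx through hERG after potassium depolarization seen as dye fluorescence rise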
KCNQ1 block = inhibitors of human KCNQ1 potassium channel | hit rate 1.3% among 310,000 | P51787 | B-score at 10 µM | CHO-K1 KCNQ1, FluxOR thallium flux fluorescence; active compounds read high;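 active = compounds whose thallium flux B-score, printed positive for inhibition, exceeds three library SD while starting fluorescence stays within three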;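 also: channel opened by potassium depolarization with thallium stimulus after 20 min compound exposure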
KCNK9 inh = inhibitors of human KCNK9 two-pore domain potassium channel; Q9NPC2; HEK293 KCNK9, FluxOR thallium flux fluorescence; active compounds read low; AID 488922; B-score at 10 µM; hit rate 1.2% among 310,000;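 active = ratio B-score over 3 SD below the library mean, with starting fluorescence within 5 SD of its mean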;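 also: negative B-score means less thallium flux so channel inhibition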
KCNQ1 act = potentiates or activates the human KCNQ1 potassium channel. P51787. CHO-K1 KCNQ1, thallium flux FluxOR fluorescence; active compounds read high. B-score at 10 µM. hit rate 0.35% among 310,000. AID 2648;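 active = fluorescence ratio B-score, a plate-corrected score, at least three library SD, with initial intensity B-score within 5 SD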
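Assay system: CHO-K1 cells stably expressing KCNQ1; Medium: assay buffer with matched DMSO; Also added: K+/Tl+ depolarizing stimulus; Dosing: single dose; Timing: dye 90 min, compound 20 min, room temperature; Measured by: kinetic FluxOR thallium fluorescence, 10-s 1-Hz baseline, 110-s post-stimulus read; Read-out: peak-minus-minimum fluorescence over initial fluorescence, negative-control normalized, B-scored.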
KCNK3 block = human KCNK3 channel inhibition, primary screen | O14649 | CHO-KCNK3 thallium flux, FluxOR fluorescence; active compounds read low | B-score at 10 µM | hit rate 0.84% among 340,000 | AID 602410;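 active = B-score under library mean minus 4 SD, starting fluorescence ratio at most library mean plus 5 SD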;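 also: more negative B-score means stronger inhibition of thallium flux through KCNK3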
Kir21 inh = inhibitors of mouse Kir2.1 inward-rectifier potassium channel; P35561; HEK293-Kir2.1, FluxOR thallium flux fluorescence; active compounds read low; B-score at 10 µM; hit rate 0.85% among 310,000; AID 1672;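 active = fluorescence ratio B-score at or below minus 3 SD of library scores, with starting-brightness B-score within 2 SD, cut at about -4.2 in these data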;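 also: channel flux triggered by added potassium and thallium sulfate stimulus; B-score of peak minus minimum fluorescence over baseline after thallium stimulus; more negative B-score means stronger Kir2.1 block with less thallium influx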
KCNQ1 inh valid = human KCNQ1 channel inhibition, validation assay; shares compounds with KCNQ1 block; KCNQ1 cell line, FluxOR thallium flux fluorescence; inhibition, % at 10 µM; hit rate 93% among 1,600; AID 588353;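 active = primary screen active, with duplicate mean exceeding buffer control mean plus 3 SD of buffer wells, cut at about 28% in these data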;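 also: 0% = buffer control ratio and 100% = XE991 inhibitor control ratio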
CHO KCNQ1 ctr = counter-screen for KCNQ1 inhibitors: effect in parental CHO cells; shares compounds with KCNQ1 block; fluorescence ratio (Tl flux) at 10 µM; hit rate 21% among 1,600; parental CHO-K1, FluxOR thallium flux fluorescence ratio; active compounds read low; zero means no signal rise above baseline;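 active = mean of duplicate thallium-flux fluorescence ratios in parental host cells more than 5 SD below the buffer control mean, cut at about 0.38 in these data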;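 also: ratio is peak minus minimum fluorescence divided by baseline fluorescence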
KCNQ1 ephys val = confirmation of human KCNQ1 potassium channel inhibitors by electrophysiology; shares compounds with KCNQ1 block; KCNQ1-CHO cells, automated patch clamp current; calls only at 10 µM; hit rate 20% among 490;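 active = KCNQ1 current drop exceeding 3 SD of negative control wells, seen in both duplicate runs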;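 also: steady state current during a 2 s step from -80 to +40 mV; negative values mean current inhibition and positive values mean potentiation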
KCNQ2 spec = rat KCNQ2 inhibition in KCNQ1 inhibitor specificity screen. shares compounds with KCNQ1 block. KCNQ2 cells, FluxOR thallium flux fluorescence. inhibition, % at 10 µM. hit rate 71% among 1,600;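 active = mean percent inhibition of the KCNQ2 thallium signal more than 5 SD above the buffer-only control wells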;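 also: KCNQ2 expressed in CHO cells; 0% = buffer control wells and 100% = XE-991 inhibitor control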
KCNQ1-KCNE1 inh = KCNQ1 inhibitor that also blocks human KCNQ1/KCNE1 channel. AID 652147. shares compounds with KCNQ1 block. inhibition, % at 10 µM. hit rate 77% among 1,600. KCNQ1/KCNE1 cells, FluxOR thallium flux fluorescence;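 active = mean percent inhibition of duplicate wells above the buffer-only control mean plus 3 SD of those controls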;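 also: 0% = buffer only wells and 100% = XE-991 inhibitor control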
Target sequence (P51787 whole entry, looked up): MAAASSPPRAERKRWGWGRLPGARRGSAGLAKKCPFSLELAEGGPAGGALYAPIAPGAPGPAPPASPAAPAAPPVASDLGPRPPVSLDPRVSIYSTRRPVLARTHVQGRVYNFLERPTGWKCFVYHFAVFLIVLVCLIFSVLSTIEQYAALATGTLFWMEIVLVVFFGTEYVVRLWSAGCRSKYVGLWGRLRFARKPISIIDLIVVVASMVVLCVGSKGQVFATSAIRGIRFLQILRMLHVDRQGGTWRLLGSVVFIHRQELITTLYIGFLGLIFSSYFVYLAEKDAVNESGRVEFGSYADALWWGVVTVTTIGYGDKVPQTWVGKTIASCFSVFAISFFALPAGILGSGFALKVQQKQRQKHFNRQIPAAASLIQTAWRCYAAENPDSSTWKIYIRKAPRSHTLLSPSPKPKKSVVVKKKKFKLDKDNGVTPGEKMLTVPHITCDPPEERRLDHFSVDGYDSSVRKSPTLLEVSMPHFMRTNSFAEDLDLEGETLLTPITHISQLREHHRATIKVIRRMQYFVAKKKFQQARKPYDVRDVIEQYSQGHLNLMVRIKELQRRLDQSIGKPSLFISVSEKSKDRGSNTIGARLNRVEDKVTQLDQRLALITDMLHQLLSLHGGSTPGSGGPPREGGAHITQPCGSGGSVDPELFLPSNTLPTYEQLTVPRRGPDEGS
* marks the source's active call; other numbers are inactive results; i = inactive; . = not tested or not shown; + = active, no number. Shown are actives, neighbours in structure and some others; about 3.7% of the full set was active somewhere.

SMILES	hERG protect	KCNQ1 block	KCNK9 inh	KCNQ1 act	KCNK3 block	Kir21 inh	KCNQ1 inh valid	CHO KCNQ1 ctr	KCNQ2 spec	KCNQ1-KCNE1 inh	others
CCCn1c(N)c(C(=O)CN(C)CC(=O)Nc2ccc(F)cc2)c(=O)[nH]c1=O	.	.	.	.	i	.	.	.	.	.
C=CCn1c(=O)[nH]c2nc3cc(N=CN(C)C)c(C)cc3nc2c1=O	-20	8*	i	i	i	-5	102*	0.28*	i	152%*
COc1nnc(-c2ccc(N3CCCCC3)c(NC(C)=O)c2)c2ccccc12	-13	i	i	i	i	-2.4	.	.	.	.
COc1ccc(S(=O)(=O)N2CCN(c3c(C)cccc3C)CC2)cc1OC	-11	8*	i	i	i	1.3	99*	0.36*	110%*	92%*
CCOC(=O)c1cnc2c(OC)cccc2c1N1CCN(c2ccccc2OC)CC1	-14	i	i	i	i	0.56	.	.	.	.
Cc1cccc(-c2cc(C(=O)Nc3ccc4c(c3)OCCO4)c3ccccc3n2)c1	-10	9*	i	i	i	0.77	78*	0.39	116%*	93%*
COC(=O)c1c(C)oc2ccc(N(C(=O)c3ccncc3)S(=O)(=O)c3ccc(C)cc3C)cc12	-11	9*	i	i	i	-0.63	135*	0.39	127%*	131%*	KCNQ1 ephys val=i
CCOc1cc(/C=C2\C(=O)N(CCc3ccc(OC)c(OC)c3)C(C)=C2C(=O)OC)ccc1O	-13	i	i	i	i	0.44	.	.	.	.
Cc1ccc(C)c(NC(=O)c2cc(-c3cccnc3)nc3ccccc23)c1	-5	7*	i	i	i	0.68	62*	0.47	97%*	44%*
NS(=O)(=O)c1ccc(NC(=O)Nc2ccc3c(c2)OCO3)cc1	-11	i	i	i	i	-0.05	.	.	.	.
CCN=C(N/N=C/c1ccc([N+](=O)[O-])cc1)SC	-12	i	i	i	i	-0.22	.	.	.	.
Cc1ccc(-c2nc(NC(=O)CSc3cc(C)c4ccccc4n3)ns2)cc1	-6	i	i	i	i	-0.52	.	.	.	.
Cc1ccc(CN2C3=NCCCN3c3ccccc32)cc1	.	.	.	.	i	.	.	.	.	.
Cc1cc(=O)[nH]c(SCC(=O)/C=C2\N(C)c3ccccc3C2(C)C)n1	-22	11*	i	i	i	-0.97	106*	0.48	88%*	79%*	KCNQ1 ephys val=i
CC(C)(C)c1csc(NC(=O)c2ccccc2O)n1	-12	9*	i	i	i	2.4	65*	0.55	i	i
O=C1CN(C(=O)NCC(=O)N2CCCC2)c2ccccc2N1	-6	i	i	i	i	0.01	.	.	.	.
COC(=O)c1ccc2c(=O)n(-c3ccccc3)c(SCN3C(=O)c4ccccc4C3=O)nc2c1	-8	6*	i	i	i	-0.47	87*	0.51	i	66%*
O=C(Nc1cccc(S(=O)(=O)N2CCCCC2)c1)Nc1ccc(Cl)cc1Cl	-10	7*	i	i	i	1.7	98*	0.45	97%*	70%*	KCNQ1 ephys val=i
CC(=O)OCc1nc2ccccc2s1	-6	i	i	i	i	0.8	.	.	.	.
CC1=NN(c2ccccc2)C(=O)/C1=C/c1cn(C)c2ccccc12	-7	i	i	i	i	-0.05	.	.	.	.
CN1CCN(CCCNC(=O)c2ccc(Cn3c(=S)[nH]c4ccc(Br)cc4c3=O)cc2)CC1	-15	i	i	i	i	0.13	.	.	.	.
CCCCCCCN1C2=NCCCN2c2ccccc21	-15	7*	i	i	i	-0.57	50*	0.51	i	55%*
CCN(CC)c1nc2ccccc2n(Cc2cccc(OC)c2)c1=O	-6	6*	i	i	i	0.05	109*	0.4	99%*	170%*	KCNQ1 ephys val=i
Cc1cc(C)nc(NS(=O)(=O)c2ccc(NC(=O)C3(c4ccc([N+](=O)[O-])cc4)CCCC3)cc2)n1	-5	i	i	i	i	0.68	.	.	.	.
CCCCCn1nc(C)c2c(C)cc(=O)[nH]c21	-2	i	i	i	i	1	.	.	.	.
SMILES	hERG protect	KCNQ1 block	KCNK9 inh	KCNQ1 act	KCNK3 block	Kir21 inh	KCNQ1 inh valid	CHO KCNQ1 ctr	KCNQ2 spec	KCNQ1-KCNE1 inh	others
OCCNc1c2ccccc2nc2c(F)c(F)c(F)c(F)c12	-14	6*	i	i	i	-0.94	84*	0.37*	105%*	101%*
COc1cccc(NC(=O)c2nc(S(C)(=O)=O)ncc2Cl)c1	-7	7*	i	i	i	-6.3*	0	0.43	i	52%*
Fc1ccc2[nH]c3c(c2c1)CN(C(=S)NCc1ccccc1)CC3	-14	7*	i	i	i	-0.12	100*	0.49	102%*	88%*	KCNQ1 ephys val=i
CCOC(=O)C1CCN(c2ncnc3c2oc2ccc(Cl)cc23)CC1	-14	7*	i	i	i	1.8	62*	0.55	94%*	i
Cc1cccc(C(=O)NNC(=O)c2ccc(NS(=O)(=O)c3cccs3)cc2)c1C	.	.	.	.	i	.	.	.	.	.
CCCNc1ncc2c(=O)[nH][nH]c(=O)c2n1	.	.	.	.	i	.	.	.	.	.
Cc1cccc(N2C(=O)c3cccc4c(N)ccc(c34)C2=O)c1	-51	23*	i	i	i	-18	+	0.0085*	i	i
O=C(CCC1CCCCC1)NCc1ccc(F)cc1	-5	i	i	i	i	-2	.	.	.	.
Cc1ccc(NC(=O)Nc2ccc(F)cc2)cc1Cl	-7	10*	i	i	i	0.7	70*	0.45	61%*	i
CCOc1ccc(Nc2nc(NCC3CCCO3)c3ccccc3n2)cc1 (centres undefined)	-30	11*	i	i	i	-7.1*	134*	0.39	81%*	132%*	KCNQ1 ephys val=i
Cc1ccc(NC(=O)CSc2nc3ccccc3c(=O)n2CCCN2CCCCC2)cc1Cl	-22	7*	i	i	i	-3	85*	0.36*	85%*	84%*
CCn1nc(C)c(CNC(=O)c2cc(COc3ccc(F)cc3Cl)on2)c1C	-23	8*	i	i	i	-0.67	40*	0.55	i	i
